Source: ChEMBL document CHEMBL2375221, “Preparation and antimalarial activity of semisynthetic lycorenine derivatives” (Eur J Med Chem, 2013)

Tested on: Plasmodium falciparum
Test: Antimalarial activity against chloroquine-sensitive Plasmodium falciparum F-32 Tanzania infected in blood assessed as decrease in parasitaemia after 48 hrs
Format: functional, organism-based
Outline: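 P. falciparum F-32 Tanzania (chloroquine-sensitive) grown in glucose-enriched RPMI 1640 with 10% human serum at 37 °C. After 24 h at 37 °C, the medium was replaced with fresh medium containing compound in DMSO at three concentrations (0.1, 1, 10). Incubation continued 48 h. On day three, a blood smear from each well was used to score parasitaemia versus control. IC50 was read graphically against concentration.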

Row | IC50 [µM] | Structure (SMILES)
1 | 18.8 | CN1CCC2=C[C@H](O)[C@H]3NC(=O)c4cc5c(cc4[C@H]3[C@@H]21)OCO5
2 | 58.8 | CC(=O)O[C@H]1C=C2CCN(C)[C@H]2[C@@H]2c3cc4c(cc3C(=O)O[C@@H]21)OCO4
3 | 49.8 | CN1CCC2=C[C@H](OC(=O)c3cccnc3)[C@H]3OC(=O)c4cc5c(cc4[C@H]3[C@@H]21)OCO5
4 | 42.2 | CN1CCC2=C[C@H](OC(=O)c3ccc(Br)cc3)[C@H]3OC(=O)c4cc5c(cc4[C@H]3[C@@H]21)OCO5
5 | 57.1 | CC(C)C(=O)O[C@H]1C=C2CCN(C)[C@H]2[C@@H]2c3cc4c(cc3C(=O)O[C@@H]21)OCO4
6 | 7.4 | COC(=O)c1cc(C(=O)OC)cc(C(=O)O[C@H]2C=C3CCN(C)[C@H]3[C@@H]3c4cc5c(cc4C(=O)O[C@@H]32)OCO5)c1
7 | 55.4 | C=CCCC(=O)O[C@H]1C=C2CCN(C)[C@H]2[C@@H]2c3cc4c(cc3C(=O)O[C@@H]21)OCO4
8 | 61.8 | CCOC(=O)O[C@H]1C=C2CCN(C)[C@H]2[C@@H]2c3cc4c(cc3C(=O)O[C@@H]21)OCO4
9 | 49.4 | C=Cc1ccc(C(=O)O[C@H]2C=C3CCN(C)[C@H]3[C@@H]3c4cc5c(cc4C(=O)O[C@@H]32)OCO5)cc1
10 | 87.6 | C[N+]1([O-])CCC2=C[C@H](O)[C@H]3OC(=O)c4cc5c(cc4[C@H]3[C@@H]21)OCO5 (stereo partly drawn)
11 | 70.4 | COC(=O)c1cc2c(cc1-c1cc(OC(C)=O)cc3c1N(C)CC3)OCO2
12 | 58.3 | CN1CC[C@]2(O)[C@H](Br)[C@H](O)[C@H]3OC(=O)c4cc5c(cc4[C@H]3[C@H]12)OCO5
13 | 68.7 | CN1CC[C@@]2(O)[C@@H]1[C@@H]1c3cc4c(cc3C(=O)O[C@@H]1[C@@H](O)[C@@H]2O)OCO4
14 | 67.5 | C=Cc1cccc(-c2cc3c(cc2C(=O)O)OCO3)c1N(C)C
15 | 86.1 | C=Cc1cccc(-c2cc3c(cc2C(=O)O)OCO3)c1N(C)CC
16 | > 100 | C=Cc1cccc(-c2cc3c(cc2C(=O)O)OCO3)c1N(C)CCCC
17 | > 100 | C=Cc1cccc(-c2cc3c(cc2C(=O)O)OCO3)c1N(C)CCCCCCCCCCC
18 | 67.6 | C=Cc1cccc(-c2cc3c(cc2C(=O)OC)OCO3)c1N(C)C
19 | 76.2 | C=Cc1cccc(-c2cc3c(cc2C(=O)OC)OCO3)c1N(C)CCCC
20 | 1.3 | CN1CCC2=C[C@H](OC(=O)c3cccc(C(=O)O[C@H]4C=C5CCN(C)[C@H]5[C@@H]5c6cc7c(cc6C(=O)O[C@@H]54)OCO7)c3)[C@H]3OC(=O)c4cc5c(cc4[C@H]3[C@@H]21)OCO5
21 | 3.9 | CN1CCC2=C[C@H](OC(=O)c3cccc(C(=O)O[C@H]4C=C5CCN(C)[C@H]5[C@@H]5c6cc7c(cc6C(=O)O[C@@H]54)OCO7)n3)[C@H]3OC(=O)c4cc5c(cc4[C@H]3[C@@H]21)OCO5
22 | 1.3 | CN1CCC2=C[C@H](OC(=O)c3ccc(C(=O)O[C@H]4C=C5CCN(C)[C@H]5[C@@H]5c6cc7c(cc6C(=O)O[C@@H]54)OCO7)cc3)[C@H]3OC(=O)c4cc5c(cc4[C@H]3[C@@H]21)OCO5
23 | 4 | CN1CCC2=C[C@H](OC(=O)CCCCC(=O)O[C@H]3C=C4CCN(C)[C@H]4[C@@H]4c5cc6c(cc5C(=O)O[C@@H]43)OCO6)[C@H]3OC(=O)c4cc5c(cc4[C@H]3[C@@H]21)OCO5

Row | Structure (SMILES) | IC50 [µM]
24 | CN1CCC2=C[C@H](O)[C@H]3OC(=O)c4cc5c(cc4[C@@]3(O)[C@@H]21)OCO5 | 60.4
25 | CN1CC=C2C=C[C@H]3OC(=O)c4cc5c(cc4[C@H]3[C@@H]21)OCO5 | 94.1
26 | CN1CC[C@]2(Cl)C=C[C@H]3OC(=O)c4cc5c(cc4[C@H]3[C@H]12)OCO5 | 84
27 | CN1CCC2=C[C@H](O)[C@H]3OC(=O)c4cc(O)c(O)cc4[C@H]3[C@@H]21 | 9.9
28 | COc1cc2c(cc1OC)[C@@H]1[C@H](OC2=O)[C@@H](O)C=C2CCN(C)[C@H]21 | 84.5
29 | C[N+]1=CCC2=C[C@H](O)[C@H]3OC(=O)c4cc5c(cc4[C@H]3[C@@H]21)OCO5 | > 100
30 | CN1CC[C@@H]2C[C@H](O)[C@H]3OC(=O)c4cc5c(cc4[C@H]3[C@@H]21)OCO5 | 78.8
31 | CN1CC[C@]2(Br)C[C@H](O)[C@H]3OC(=O)c4cc5c(cc4[C@H]3[C@H]12)OCO5 | 58.7
32 | CN1CCC2=C[C@H](O)[C@H]3OC(=O)c4cc5c(cc4[C@H]3[C@@H]21)OCO5 | 12.7
33 | CN1CCC2=CC(=O)[C@H]3OC(=O)c4cc5c(cc4[C@H]3[C@@H]21)OCO5 [2-OXOHIPPEASTRINE] | 79.8
